A selection: hits, their analogues and other compounds. The true share with any hit is near 2.2%.
proKLK7 act: activates the human kallikrein-7 zymogen | AID 652039 | purified proKLK7, EDANS-DABCYL substrate fluorescence; 100% is mature enzyme control, 0% vehicle | P49862 | 370,000 compounds, 0.9% hits | activation, % at 7 µM;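 active means activation above the mean of all tested compounds plus 3 SD, computed per campaign excluding outliers beyond control limits, cut at about 13% in these data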
Tn6 DDE FP: disrupts Tn6 cyclic peptide binding to fibrin D-Dimer-E complex; Fibrin DD(E) TRITC-Tn6 fluorescence polarization displacement; P02675; AID 720509; inhibition, % at 8.3 µM; 370,000 compounds, 0.21% hits;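 active means inhibition above a per-campaign cutoff: mean of compounds within control limits plus 3 SD, cut at about 15% in these data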;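 further: 0% = median of all compound wells on the plate and 100% = blocking peptide control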
Target sequence (P02675 whole entry, looked up): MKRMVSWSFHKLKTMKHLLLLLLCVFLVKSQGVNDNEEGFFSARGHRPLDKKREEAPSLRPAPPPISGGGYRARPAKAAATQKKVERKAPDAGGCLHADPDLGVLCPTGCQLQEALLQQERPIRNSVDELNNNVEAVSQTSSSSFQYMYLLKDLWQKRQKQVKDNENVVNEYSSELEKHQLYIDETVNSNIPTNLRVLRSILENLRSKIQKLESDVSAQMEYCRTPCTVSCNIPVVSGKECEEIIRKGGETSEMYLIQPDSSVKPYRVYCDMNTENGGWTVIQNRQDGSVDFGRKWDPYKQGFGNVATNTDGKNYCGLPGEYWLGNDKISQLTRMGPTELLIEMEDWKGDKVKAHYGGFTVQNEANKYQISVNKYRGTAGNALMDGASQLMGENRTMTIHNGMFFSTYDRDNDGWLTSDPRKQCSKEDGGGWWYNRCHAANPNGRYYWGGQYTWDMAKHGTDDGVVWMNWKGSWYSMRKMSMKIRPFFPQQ
MT1-MMP act inh: inhibitors of human MT1-MMP activation; AID 651647; GFP/RFP ratio change, % at 20 µM; P50281; 360,000 compounds, 0.061% hits; HT1080 RFP-PRO-GFP cells, GFP/RFP ratio fluorescence, overnight; percent of plate control window, DMSO zero;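 active means GFP/RFP ratio change of at least 30% with cell ATP level not reduced by more than half and red fluorescence within 50% of control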
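Assay system: HT1080 RFP-PRO-GFP cells. Benchmarks: DMSO vehicle wells and RFP-L50D-GFP reporter cell wells. Times: overnight cell settling, then overnight compound exposure, 37 °C, 5% CO2. Compound: 20 µM single dose, 1% DMSO. Read-out basis: GFP/RFP fluorescence ratio.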
SKN-1 block: C. elegans SKN-1 inhibition | inhibition, % at 21.8 µM | AID 624304 | C. elegans VP596 Pgst-4::GFP/RFP ratio, acrylamide-induced, 24 h | 360,000 compounds, 0.49% hits;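 active means interference check ratio from 0.5 to 1.5 plus GFP to RFP signal ratio inhibition reaching or exceeding a fixed threshold, cut at about 30% in these data, passing the limit was not always enough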
Tn7 DDE FP: DD(E)-Tn7 binding inhibition, primary FP screen | inhibition, % at 8.3 µM | AID 720508 | FP displacement of FITC-Tn7 peptide from fibrin DD(E); 0% = median of compound wells per plate | P02675 | 370,000 compounds, 0.13% hits;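 active means inhibition above the mean of compounds falling within the control limits plus 3 SD of them, cut at about 14% in these data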;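 further: 0% = plate median of compound wells and 100% = 10 µM Aha-Tn7 peptide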
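Assay system: Human clot-derived fibrin DD(E) complex | Buffer or medium: Tris/NaCl/CaCl2 buffer, pH 7.8 | Repeats: One replicate per compound | Benchmarks: Aha-Tn7 high control | Measure: % inhibition scaled between sample-field median and high-control FP | Schedule: 10 min plus 3 h, room temperature | Signal: Fluorescence polarization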
Neddylation inh: cullin neddylation inhibition | P61081+Q13564 | TR-FRET cullin neddylation, biochemical | calls only at 25 µM | 360,000 compounds, 0.58% hits; in the data active means inhibition above about 36%
Neddyl inh conf: confirmation of human cullin neddylation inhibitors; shares compounds with Neddylation inh; TR-FRET cullin neddylation biochemical assay; calls only at 25 µM; 1,800 compounds, 13% hits; AID 652217; in the data active means inhibition above about 40%;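 further: neddylation substrate is the cullin 1 ring ligase complex with SKP2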
The depositor's hits bear a star; i = inactive; x = no result shown; + = active, no number.

SMILES	proKLK7 act	Tn6 DDE FP	MT1-MMP act inh	SKN-1 block	Tn7 DDE FP	Neddylation inh	Neddyl inh conf
CC[C@@H]1C(c2cccc(Cl)c2)=NN(c2ccc(Br)cc2)[C@H]1C(=O)N1CCOC1=O	x	x	2	0	x	x	x
CCc1nn(CC(=O)NCCC(C)C)c(=O)c2cc3c(OC)cccc3n12	0	5	2	-5	1	+	i
Cc1cc(=O)oc2cc(NC(=O)CN3C(=O)NC(C)(c4ccccc4)C3=O)ccc12 (stereo unspecified)	5	-9	0	17	0	+	+
COc1cc(C(=O)N2CCC(N3CCN(C)CC3)CC2)ccc1Nc1ncc2c(n1)N(C)c1ccccc1C(=O)N2C	0	-1	x	x	-5	x	x
Cc1cc(N2CCOCC2)nc2ccc(NC(=S)NC(C)C)cc12	3	-1	8	-1	1	+	i
COc1cc(C(=O)NCCNc2nc3c(C)cccc3cc2C#N)cc(OC)c1OC	2	-6	8	11	-4	i	x
COc1ccc(/C=N\NC(=O)c2ccc(-c3ccccc3)cc2)cc1COC(C)=O	-2	-9	2	7	-2	+	i
CCN(C(=O)COC(=O)C1=COCCO1)c1ccccc1	0	8	-2	23	0	i	x
COc1cc2c(cc1NC(C)=O)CCCC2	0	2	7	4	1	i	x
C(=C\c1ccc2nncn2c1)/c1ccccc1	0	-3	-4	14	-2	+	+
Cc1ccc2c(c1)COc1c3ccc(C(=O)NCC4CC4)cc3nn1-2	-3	-6	7	11	7	+	+
O=C(c1ccc2c3c(cccc13)CC2)C1CCCN(Cc2ccncc2)C1 (stereo unspecified)	0	3	-8	4	-2	i	x
Cc1cc(C(=O)NCc2ccccc2)c(=O)[nH]c1C	1	-5	4	-11	1	+	+
COc1cccc(NC(=O)CN2CCc3ccccc3C2)c1	0	11	-1	35*	0	i	x
CCOC(=O)N1CCC(N(CCN(C)C)C(=S)Nc2cc(Cl)cc(Cl)c2)CC1	0	5	-1	-7	7	i	x
CCOc1ccccc1NC(=O)CSc1nc2nc(-c3cccs3)cc(C(F)(F)F)c2c(=O)[nH]1	7	-3	5	-3	-2	i	x
CCOc1ccc(/C=N/NC(=O)c2cc3ccccc3cc2OC)cc1	-2	5	2	-10	0	+	i
O=C1c2cccc3c(N4CCCCC4)ccc(c23)C(=O)N1c1ccccn1	0	3	-119	17	-7	i	x
O=C(COC(=O)Cn1cnc2ccccc2c1=O)Nc1ccc2c(c1)OCO2	0	4	0	3	9	i	x
CC(=O)Nc1ccc(NC(=O)Cn2cc3c(n2)CCCC3)cc1	0	7	3	-1	11	i	x
O=C(/C=C/c1cccc(F)c1)c1ccc(N2CCOCC2)cc1	1	-8	-4	10	0	i	x
O=C1OC(C(Cl)(Cl)Cl)Nc2ccccc21 (stereo unspecified)	1	3	5	-6	3	+	i
CC(C)c1ccc(S(=O)(=O)c2n[nH]n3c2nc(=O)c2ccccc23)cc1	-1	4	3	-5	-8	+	i
COc1ccc(-c2cc(C(F)(F)F)nc(SCC(=O)N3CCOCC3)n2)cc1OC	2	-5	-2	-8	1	+	i
CC(NC(=O)c1cccc(N(C)C)c1)c1ccc(-n2ccnc2)cc1 (stereo unspecified)	0	9	-1	-20	1	+	i
SMILES	proKLK7 act	Tn6 DDE FP	MT1-MMP act inh	SKN-1 block	Tn7 DDE FP	Neddylation inh	Neddyl inh conf
Cc1cccc(C(=O)OCC(=O)NC(C)CCc2ccccc2)c1 (stereo unspecified)	0	0	3	3	2	i	x
Cc1ccc(OCCNC(=O)c2cc(C(=O)NCCOc3ccc(C)cc3)cc([N+](=O)[O-])c2)cc1	0	-5	-8	-3	9	i	x
CC(C)Oc1cccc(C(=O)C2CCCN(Cc3cnc(N4CCCC4)s3)C2)c1 (stereo unspecified)	1	-2	11	-1	-10	i	x
Clc1ccccc1-c1ncc(-c2ccccc2)o1	1	-3	1	42*	-1	i	x
COc1ccc(C(CC(=O)N2CCCCC2)c2c(OC)cc(OC)c3ccc(=O)oc23)cc1 (stereo unspecified)	2	8	-1	16	-3	+	+
O=C(Nc1ccc(F)cc1)N(Cc1nnc2n1CCCCC2)c1ccccc1	0	0	-2	4	-7	i	x
CN(C)c1ccc(C(=O)NCc2ccc3c(c2)OCO3)cc1	0	3	-5	4	4	i	x
O=C1CC(NC(=O)c2ccc(Cl)cc2)C(=O)N1 (stereo unspecified)	0	6	-3	6	-1	i	x
CCCCn1c(=NC(=O)c2ccc3c(c2)OCO3)c(C#N)cc2c(=O)n3cccc(C)c3nc21	1	-3	-6	4	-6	+	i
COc1ccc(/C=C/C(=O)NCc2ccc3c(c2)OCO3)cc1OC	1	-2	3	-12	3	+	i
CCOC(=O)Cn1nc(-c2ccccc2)c2cnc3ccc(C)cc3c21	-1	2	1	-4	7	+	i
CCCCCn1c(=O)c(C(=O)c2ccccc2)nc2ccccc21	0	-2	0	13	3	i	x
COc1cc2c(cc1OC)CN(C(=O)CSc1nc(C)cc(C)c1C#N)CC2	7	-3	-1	-1	-7	x	x
COc1cc(C=NNC(=O)c2ccc(NS(=O)(=O)c3cccs3)cc2)cc(Br)c1O	-1	-7	0	-3	-6	+	+
Cc1ccc(-n2c3nc(=O)n(C)c(=O)c-3cc3ccccc32)cc1	10	2	2	-1	0	+	i
O=C(NNC(=S)Nc1ccc(Cl)cc1)c1ccccc1	1	-1	x	-12	1	i	x
CCCc1cc2c(=O)c(-c3ccccn3)c(C)oc2cc1O	-7	0	7	2	2	+	i
CSc1cc(-c2ccccc2)n(C)c(=O)c1C#N	0	-3	1	4	3	i	x
O=C(CNC(=O)c1ccccc1Br)N/N=C/c1cc(Br)ccc1O	-112	-5	3	-5	-5	i	x

High-throughput results from PubChem.
